# Results pooled from the literature.
# Target: Dual specificity mitogen-activated protein kinase kinase 4 (MAP2K4, Homo sapiens, UniProt P45985)
# Sequence (P45985 1-399, as in one of the studies): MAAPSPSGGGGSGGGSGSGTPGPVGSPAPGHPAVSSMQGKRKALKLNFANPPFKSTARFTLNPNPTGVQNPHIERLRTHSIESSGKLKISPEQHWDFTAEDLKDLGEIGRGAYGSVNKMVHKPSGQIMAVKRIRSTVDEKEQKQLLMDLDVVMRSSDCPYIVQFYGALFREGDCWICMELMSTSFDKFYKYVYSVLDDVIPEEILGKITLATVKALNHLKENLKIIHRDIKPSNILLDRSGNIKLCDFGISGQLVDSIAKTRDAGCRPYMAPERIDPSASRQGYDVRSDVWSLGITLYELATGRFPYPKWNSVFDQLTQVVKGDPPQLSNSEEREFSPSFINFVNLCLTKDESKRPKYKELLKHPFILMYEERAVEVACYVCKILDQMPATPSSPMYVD
SMILES,test,system,conditions,measurement,value
CN1CCN(c2cnc3c(C4CCN(C(=O)c5ccc(OC(F)(F)F)cc5N)CC4)ncnc3c2)CC1,"cell-free assay, competition with immobilised ligand",,1 µM,remaining binding,100%
CCN1CCN(Cc2ccc(NC(=O)c3ccc(C)c(Oc4ccnc5[nH]ccc45)c3)cc2C(F)(F)F)CC1,"target engagement in cells, inhibitor, chemoproteomics",A-375,0.5 µM,inhibition,-23%
C[C@H](c1ccc(F)cc1)N(Cc1cccc(C(=O)O)c1)C(=O)c1cnc2ccccc2c1,"cell-free assay, competition with immobilised ligand",,1 µM,remaining binding,100%
Cc1sc(C(=O)NC2COC2)cc1-n1cc(NC(=O)Nc2c(F)cccc2Cl)cn1,"enzyme activity, inhibitor",,10 µM,remaining activity,93%
CC(C)(C)c1nc2c(s1)c1nc(N)ncc1c1ccc(NS(=O)(=O)c3c(F)cccc3F)c(F)c12,"enzyme activity, inhibitor, radiometric",,1 µM,remaining activity,81%
Nc1ncnc2occ(-c3ccc(NC(=O)Nc4cc(C(F)(F)F)ccc4F)cc3)c12,"cell-free assay, inhibitor",,20 µM,remaining signal,3.9%
Cc1ccc(C(=O)Nc2ccc(CN3CCN(C)CC3)c(C(F)(F)F)c2)cc1C#Cc1cnc2cccnn12,"enzyme activity, inhibitor",,23.5 nM,remaining activity,97%
CC(C)(O)[C@H]1CC[C@H](Nc2ccc3ncc(-c4cccc(C(F)(F)F)c4)n3n2)CC1,"enzyme activity, inhibitor",,1 µM,remaining activity,102%
O=C(Nc1cnn(-c2csc(C(=O)NC3COC3)c2)c1)Nc1ccccc1Cl,"enzyme activity, inhibitor",,5 µM,remaining activity,113%
CN(CCCC(F)(F)F)c1nccc(-c2cnn3ncccc23)n1,binding,,1 µM,remaining binding,100%
CC(C)(C)c1nc(-c2cccc(NS(=O)(=O)c3c(F)cccc3F)c2F)c(-c2ccnc(N)n2)s1,"enzyme activity, inhibitor, radiometric",,1 µM,remaining activity,87%
